Test results taken from publication PMC5989537 (Journal of natural products, 2018).
Where two headings read alike, the source gives them in different places.

Tests used:
[1] = system: intracellular L. (L.) amazonensis amastigotes; experiment: Intracellular L.; type: cell-based, Leishmania (L.) amazonensis; details: for intracellular parasitism (in words): 6.125, 25, 50 or 100 μM, 24 h; for reduction of the amastigote number over the control group: at higher concentrations, 24 h incubation, infected BALB/c macrophages
How it was run: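 BALB/c bone-marrow-derived macrophages infected with stationary-phase L. (L.) amazonensis promastigotes (MHOM/BR/1973/M2269) at MOI 10 for 1 h, washed three times with PBS, then held 24 h at 33 °C, 5% CO2. Test compound added at 6.125, 25, 50 or 100 μM for 24 h at 33 °C. Cells washed, MeOH-fixed and stained; amastigotes counted in 300 cells on triplicate coverslips. Percent reduction taken versus untreated infected cells; two independent experiments.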

P. falciparum (3D7) = experiment: Anti-plasmodial SYBR green assay, P. falciparum 3D7 blood parasites; type: cell-based, Plasmodium falciparum
[2] = system: L. amazonensis promastigotes; experiment: Anti-leishmanial MTT viability assay, L. amazonensis promastigotes; type: cell-based, Leishmania (L.) amazonensis
P. falciparum [3] = details: cited from earlier work
HepG2 = experiment: Cytotoxicity on HepG2 cells; type: cell-based; details: HepG2, 24 h, MTT
P. falciparum [4] = experiment: In vitro association with artesunate; type: cell-based, Plasmodium falciparum; details: isobologram analysis
P. falciparum [5] = experiment: Stage-specific inhibitory activity on highly-synchronized parasites; type: cell-based, Plasmodium falciparum; details: 10-fold IC50, synchronized parasites
[6] = system: L. infantum promastigotes; experiment: Anti-leishmanial MTT viability assay, L. infantum promastigotes; type: cell-based, Leishmania (L.) infantum
T. cruzi epimastigotes = experiment: Anti-T. cruzi MTT viability assay, epimastigotes; type: cell-based, Trypanosoma cruzi
HepG2 cells = experiment: HepG2 cell morphology by microscopy after treatment; type: cell-based, human; details: 24 h, concentration 10-fold higher than IC50 (10 μM)
Leishmania donovani = details: cited from earlier work
T. cruzi = details: cited from earlier work
T. brucei rhodesiense = details: cited from earlier work
[7] = Plasmodium falciparum, 3D7, read-out: P. falciparum (3D7) EC50+/−S.D., 3D7 sensitive strain, SYBR green

Row | SMILES | EC50 (P. falciparum (3D7); [7]) | anti-plasmodial activity against P. falciparum (in words) (P. falciparum (3D7)) | other results
1 | O=C(NCCCCNCCCNC(=O)c1cc(Br)c(Br)o1)c1cc(Br)c(Br)o1 [Compound 50] | 3 ± 1 µM | – | intracellular parasitism (in words) [1]: reduced in a dose-dependent manner; reduction of the amastigote number over the control group [1]: approximately 80%; anti-parasitic activity against L. (L.) amazonensis (in words) [2]: active, but considerably less potent
2 | COC(=O)c1cc(Br)c(Br)[nH]1 | – | – | anti-parasitic activity against P. falciparum (P. falciparum [3]): 7.9 µg/mL
3 | O=C(NCCCCNCCCNC(=O)c1ccc(Br)s1)c1ccc(Br)s1 [Compound 42] | > 10 µM | – | intracellular parasitism (in words) [1]: reduced in a dose-dependent manner; reduction of the amastigote number over the control group [1]: approximately 80%; anti-parasitic activity against L. (L.) amazonensis (in words) [2]: active, but considerably less potent
4 | O=C(NCCCCNCCCNC(=O)c1cc(Cl)c(Cl)[nH]1)c1cc(Cl)c(Cl)[nH]1 [Compound 33] | > 10 µM | completely inactive | –
5 | O=C(NCCCCCCNCCCCCCNC(=O)c1cc(Br)c(Br)[nH]1)c1cc(Br)c(Br)[nH]1 [Compound 25] | 2 ± 1 µM | as active as pseudoceratidine | –
6 | O=C(NCCCCNCCCNC(=O)c1cc(Br)c[nH]1)c1cc(Br)c[nH]1 [Compound 31, 2,21-debromopseudoceratidine] | 7 ± 1 µM | – | –
7 | O=C(NCCCNCCCCNCCCNC(=O)c1cc(Br)c(Br)[nH]1)c1cc(Br)c(Br)[nH]1 [Compound 23] | 1.9 ± 1.2 µM | as active as pseudoceratidine | intracellular parasitism (in words) [1]: reduced in a dose-dependent manner; reduction of the amastigote number over the control group [1]: approximately 80%; EC50 (P. falciparum (3D7); read-out: P. falciparum (3D7) EC50+/−S.D., 3D7 sensitive strain, SYBR green): 2 ± 1 µM; anti-parasitic activity against L. (L.) amazonensis (in words) [2]: active, but considerably less potent
8 | O=C(NCCCCCNC(=O)c1ccc[nH]1)c1ccc[nH]1 [Compound 28] | > 10 µM | – | –
9 | O=C(NCCCCNCCCNC(=O)c1cc(Br)c(Br)[nH]1)c1cc(Br)c(Br)[nH]1 [Compound 1, pseudoceratidine] | 1.1 ± 0.1 µM | – | HepG2 MDL50+/−S.D. (HepG2): 16 ± 1 (14.6 – 17.4) μM; interaction effect in combination with artesunate (P. falciparum [4]): additive; stage-specific inhibitory activity (in words) (P. falciparum [5]): inhibitory activity in the early ring stages; anti-parasitic activity against L. (L.) infantum (in words) [6]: essentially inactive; anti-parasitic activity against T. cruzi (in words) (T. cruzi epimastigotes): essentially inactive; toxicity for HepG2 cells by microscopic morphology (HepG2 cells): not toxic; anti-parasitic activity against L. (L.) amazonensis (in words) [2]: essentially inactive
10 | Nc1ncc(/C=C/CNC(=O)c2cc(Br)c(Br)[nH]2)[nH]1 [Oroidin] | – | – | anti-parasitic activity against P. falciparum (P. falciparum [3]): 3.9 µg/mL; activity against Leishmania donovani (in words) (Leishmania donovani): inactive; activity against T. cruzi (in words) (T. cruzi): inactive; activity against T. brucei rhodesiense (T. brucei rhodesiense): 17.3 µg/mL
11 | Cc1ccc(C(=O)NCCCCNCCCNC(=O)c2ccc(C)s2)s1 [Compound 43] | > 10 µM | – | –
12 | O=C(NCCCCNCCCNC(=O)c1ccc[nH]1)c1ccc[nH]1 [Compound 29] | > 10 µM | completely inactive | –
13 | Cc1ccc(C(=O)NCCCCNCCCNC(=O)c2ccc(C)o2)o1 [Compound 51] | – | completely inactive | –
14 | O=C(NCCCCNCCCNC(=O)c1nc2ccccc2[nH]1)c1nc2ccccc2[nH]1 [Compound 39] | > 10 µM | – | –
15 | O=C(NCCCCNCCCNC(=O)c1cccc(Cl)n1)c1cccc(Cl)n1 [Compound 46] | > 10 µM | – | –
16 | O=C(O)c1cc(Br)c(Br)[nH]1 [4,5-dibromo-1H-pyrrole-2-carboxylic acid] | – | – | anti-parasitic activity against P. falciparum (P. falciparum [3]): 5.8 µg/mL
17 | CN(CCCCNC(=O)c1cc(Br)c(Br)[nH]1)CCCNC(=O)c1cc(Br)c(Br)[nH]1 [Compound 16, N-Methyl-pseudoceratidine] | 4 ± 1 µM | still active | –
18 | O=C(NCCCCNCCCNC(=O)c1ccc(F)[nH]1)c1ccc(F)[nH]1 [Compound 35] | > 10 µM | completely inactive | –
19 | [N-]=[N+]=NCC(=O)N(CCCCNC(=O)c1cc(Br)c(Br)[nH]1)CCCNC(=O)c1cc(Br)c(Br)[nH]1 [Compound 17] | > 10 µM | inactive | anti-parasitic activity against L. (L.) infantum (in words) [6]: inactive; anti-parasitic activity against T. cruzi (in words) (T. cruzi epimastigotes): inactive; anti-parasitic activity against L. (L.) amazonensis (in words) [2]: inactive
20 | O=C(NCCCCCNC(=O)c1cc(Br)c(Br)[nH]1)c1cc(Br)c(Br)[nH]1 [Compound 20] | > 10 µM | inactive | anti-parasitic activity against T. cruzi (in words) (T. cruzi epimastigotes): good anti-parasitic activity; anti-parasitic activity against L. (L.) amazonensis (in words) [2]: active, but considerably less potent
21 | O=C(NCCCCNCCCNC(=O)c1cc2ccccc2[nH]1)c1cc2ccccc2[nH]1 [Compound 38] | > 10 µM | – | –
22 | Cc1cccc(C(=O)NCCCCNCCCNC(=O)c2cccc(C)n2)n1 [Compound 47] | > 10 µM | – | –
23 | O=C(NCCSCCNC(=O)c1cc(Br)c(Br)[nH]1)c1cc(Br)c(Br)[nH]1 [Compound 27] | > 10 µM | inactive | anti-parasitic activity against T. cruzi (in words) (T. cruzi epimastigotes): weak activity; anti-parasitic activity against L. (L.) amazonensis (in words) [2]: active, but considerably less potent
24 | O=C(NCCCCCCCCNC(=O)c1cc(Br)c(Br)[nH]1)c1cc(Br)c(Br)[nH]1 [Compound 21] | > 10 µM | inactive | –
